Data as given in publication PMC3653324 (Translational stroke research, 2012).

What was measured:
CYP2D6 = CYP2D6 (Homo sapiens, UniProt P10635); assay: Cloe Screen Cytochrome P450 Inhibition assay; assay type: in vitro ADME
Summary of the method: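 Run blinded. […] Metabolite formation was monitored by LC-MS/MS. IC50 was calculated from the decrease in metabolite formation relative to vehicle control. Quinidine served as positive control inhibitor.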

P-glycoprotein (PgP) = assay: P-glycoprotein; assay type: cell-based, rat; settings: H4IIE cells, MTT, 24 hr, single exposure concentration (20 or 50 μM), without CSA
H4IIE cells [1] = assay type: cell-based; settings: 24 hr
H4IIE cells [2] = assay: CeeTox cellular ATP content; settings: 24 hr
CYP2C19 = CYP2C19 (Homo sapiens, UniProt P33261); assay: Cloe Screen Cytochrome P450 Inhibition assay; assay type: in vitro ADME
Sequence of CYP2C19 (P33261 whole entry): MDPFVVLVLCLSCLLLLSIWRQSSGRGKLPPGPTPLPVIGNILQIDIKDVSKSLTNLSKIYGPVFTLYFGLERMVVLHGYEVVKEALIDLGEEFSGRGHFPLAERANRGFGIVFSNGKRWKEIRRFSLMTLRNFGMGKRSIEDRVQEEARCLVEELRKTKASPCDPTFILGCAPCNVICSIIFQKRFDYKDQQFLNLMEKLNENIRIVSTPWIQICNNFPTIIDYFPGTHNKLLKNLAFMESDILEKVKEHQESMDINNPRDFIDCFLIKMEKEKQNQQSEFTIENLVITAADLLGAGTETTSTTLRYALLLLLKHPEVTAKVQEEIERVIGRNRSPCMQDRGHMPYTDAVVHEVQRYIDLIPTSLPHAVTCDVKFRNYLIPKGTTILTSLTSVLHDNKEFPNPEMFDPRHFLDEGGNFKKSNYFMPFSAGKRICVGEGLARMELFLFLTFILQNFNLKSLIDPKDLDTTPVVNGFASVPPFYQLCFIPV

H4IIE cells [3] = assay: CeeTox cell mass; settings: 24 hr
CYP1A2 = molecular target: T1, CYP1A2 (Homo sapiens, UniProt P05177); assay: Cloe Screen Cytochrome P450 Inhibition assay; assay type: in vitro ADME; settings: for CYP1A2 inhibition classification: classified from IC50
T1 sequence (P05177 1-516): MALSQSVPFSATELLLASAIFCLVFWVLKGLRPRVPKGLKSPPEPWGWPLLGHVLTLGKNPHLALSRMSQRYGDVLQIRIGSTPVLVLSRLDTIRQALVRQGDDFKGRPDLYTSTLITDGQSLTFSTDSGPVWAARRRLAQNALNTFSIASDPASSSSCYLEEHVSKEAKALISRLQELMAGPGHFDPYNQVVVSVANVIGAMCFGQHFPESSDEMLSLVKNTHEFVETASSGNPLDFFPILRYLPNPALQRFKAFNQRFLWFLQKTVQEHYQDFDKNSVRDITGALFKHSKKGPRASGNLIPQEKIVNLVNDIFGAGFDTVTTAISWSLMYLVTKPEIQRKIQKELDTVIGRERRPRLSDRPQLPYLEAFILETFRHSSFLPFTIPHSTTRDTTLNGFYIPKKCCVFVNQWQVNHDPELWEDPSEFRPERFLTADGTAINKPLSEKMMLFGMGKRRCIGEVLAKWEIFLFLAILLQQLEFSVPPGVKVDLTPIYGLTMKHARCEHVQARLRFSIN

H4IIE cells [4] = assay: CeeTox membrane toxicity; settings: 24 hr, α-GST leakage
Caspase 3 = assay: CeeTox apoptosis; assay type: cell-based, rat; settings: H4IIE cells; for Caspase 3 Activity (Index/Dose): dose: dose at which the index was seen; for Caspase 3 Activity (Index/Dose): index: index of RFU
P-glycoprotein (MDR1) = assay: BBB penetration; assay type: in vitro ADME, canine; settings: dog, MDCK-MDR1
Summary of the method: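 MDCK cells transfected with human MDR1 (P-gp) were grown to a confluent monolayer over 4 days. Test compound was added apically, and A→B transport was followed over 60 min; B→A transport was also measured. Compound on each side was quantified by GC/MS. Papp was calculated for both directions, and efflux ratio = Papp B→A/Papp A→B. High BBB potential: Papp A→B ≥3.0×10⁻⁶ cm/s and efflux <3.0.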

8-Isoprostane (8-ISO) = assay: CeeTox lipid peroxidation measured as 8-isoprostane; settings: H4IIE cells, 8-ISO score
CYP3A4 = CYP3A4 (Homo sapiens, UniProt P08684); assay: Cloe Screen Cytochrome P450 Inhibition assay; assay type: in vitro ADME
Sequence of CYP3A4 (P08684 2-503): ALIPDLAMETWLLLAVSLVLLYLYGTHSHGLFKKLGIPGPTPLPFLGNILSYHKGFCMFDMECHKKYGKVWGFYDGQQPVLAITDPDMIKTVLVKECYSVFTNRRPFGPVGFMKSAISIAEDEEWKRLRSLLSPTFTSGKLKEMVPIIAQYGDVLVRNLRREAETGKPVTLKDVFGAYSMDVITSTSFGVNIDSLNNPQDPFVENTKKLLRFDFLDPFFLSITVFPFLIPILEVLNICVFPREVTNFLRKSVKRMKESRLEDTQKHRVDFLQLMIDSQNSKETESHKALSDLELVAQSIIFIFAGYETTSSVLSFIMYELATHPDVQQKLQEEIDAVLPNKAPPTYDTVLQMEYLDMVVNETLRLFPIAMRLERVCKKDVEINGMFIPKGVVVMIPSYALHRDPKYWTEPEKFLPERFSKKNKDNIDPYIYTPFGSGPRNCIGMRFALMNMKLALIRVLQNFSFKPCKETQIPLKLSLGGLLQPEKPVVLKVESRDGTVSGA

S. typhimurium TA989 = assay: Ames test for mutagenicity, frame-shift strain; assay type: cell-based; settings: first TA98 column; for TA98+S9: with S9, up to 10 μM; for TA98−S9: without S9, up to 10 μM
CYP2C9 = CYP2C9 (Homo sapiens, UniProt P11712); assay: Cloe Screen Cytochrome P450 Inhibition assay; assay type: in vitro ADME
Sequence of CYP2C9 (P11712 whole entry): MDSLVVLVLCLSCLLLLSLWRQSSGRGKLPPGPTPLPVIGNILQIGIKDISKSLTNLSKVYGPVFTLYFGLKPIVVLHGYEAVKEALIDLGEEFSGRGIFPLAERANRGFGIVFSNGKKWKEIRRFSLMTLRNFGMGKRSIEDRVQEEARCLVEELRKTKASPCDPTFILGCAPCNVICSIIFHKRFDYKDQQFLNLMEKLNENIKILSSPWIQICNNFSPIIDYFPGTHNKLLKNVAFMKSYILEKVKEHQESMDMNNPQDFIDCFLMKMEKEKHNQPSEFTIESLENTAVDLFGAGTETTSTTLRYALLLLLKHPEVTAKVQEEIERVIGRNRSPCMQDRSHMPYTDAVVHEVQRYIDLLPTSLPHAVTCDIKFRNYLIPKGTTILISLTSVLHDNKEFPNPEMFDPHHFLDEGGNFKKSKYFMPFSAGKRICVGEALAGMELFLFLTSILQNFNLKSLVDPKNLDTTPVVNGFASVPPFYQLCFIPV

[5] = tested on: Intracellular glutathione (GSH); assay: CeeTox intracellular glutathione; settings: H4IIE cells

Sequence of CYP2D6 (P10635 whole entry): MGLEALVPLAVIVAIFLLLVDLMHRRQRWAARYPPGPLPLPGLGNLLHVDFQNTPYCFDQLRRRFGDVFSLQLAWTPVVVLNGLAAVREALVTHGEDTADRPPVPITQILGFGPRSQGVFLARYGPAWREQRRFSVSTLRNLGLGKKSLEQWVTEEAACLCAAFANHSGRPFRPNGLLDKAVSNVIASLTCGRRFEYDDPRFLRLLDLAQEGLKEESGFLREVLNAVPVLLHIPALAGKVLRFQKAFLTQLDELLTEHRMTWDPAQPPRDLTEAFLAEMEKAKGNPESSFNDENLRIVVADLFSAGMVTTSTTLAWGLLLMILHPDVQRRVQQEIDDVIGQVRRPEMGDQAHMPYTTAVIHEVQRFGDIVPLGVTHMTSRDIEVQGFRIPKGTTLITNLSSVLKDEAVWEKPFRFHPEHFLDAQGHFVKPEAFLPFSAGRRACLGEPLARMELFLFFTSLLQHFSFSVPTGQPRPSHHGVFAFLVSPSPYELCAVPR

CCc1ccc2oc(-c3ccc(O)c(O)c3)c(O)c(=O)c2c1 [CSMC-9, 6-ethyl-3,3',4'-trihydroxy flavone]
IC50 (CYP2D6): > 10 µM
% Control(Compound) (P-glycoprotein (PgP)): 97.0 % Control
MTT TC50 (H4IIE cells [1]): 81 µM
ATP TC50 (H4IIE cells [2]): 80 µM
IC50 (CYP2C19): > 10 µM
Cell Mass TC50 (H4IIE cells [3]): 82 µM
IC50 (CYP1A2): 11.6 µM
MemTox TC50 (H4IIE cells [4]): >300 µM
Caspase 3 Activity (Index/Dose): dose (Caspase 3): 300
Caspase 3 Activity (Index/Dose): index (Caspase 3): 1 (0–200 = 1)
Papp A→B at 60 min (P-glycoprotein (MDR1)): 40.9 ×10⁻⁶ cm/s
efflux ratio at 60 min (P-glycoprotein (MDR1)): 0.19
Membrane Lipid Peroxidation (8-Isoprostane (8-ISO)): 0
IC50 (CYP3A4): > 10 µM
TA98+S9 (S. typhimurium TA989): Negative (Not mutagenic < 10 μM (NEGATIVE))
TA98−S9 (S. typhimurium TA989): Negative (Not mutagenic < 10 μM (NEGATIVE))
IC50 (CYP2C9): > 10 µM
Total GSH TC50 [5]: 149 µM

Cc1cc(O)c(C(=O)/C=C/c2ccc(O)c(O)c2)cc1C [CSMC-10, 4',5'-dimethyl-2',3,4-trihydroxychalcone]
IC50 (CYP2D6): > 10 µM
% Control(Compound) (P-glycoprotein (PgP)): 73.4 % Control
MTT TC50 (H4IIE cells [1]): 83 µM
ATP TC50 (H4IIE cells [2]): 75 µM
IC50 (CYP2C19): > 10 µM
Cell Mass TC50 (H4IIE cells [3]): 86 µM
IC50 (CYP1A2): 6.99 µM
CYP1A2 inhibition classification (CYP1A2): moderate inhibition
MemTox TC50 (H4IIE cells [4]): >300 µM
Caspase 3 Activity (Index/Dose): dose (Caspase 3): 100
Caspase 3 Activity (Index/Dose): index (Caspase 3): 1 (0–200 = 1)
Membrane Lipid Peroxidation (8-Isoprostane (8-ISO)): 2 (2 = Concentration related increase with maximum values ≥ 15 pg/mL)
IC50 (CYP3A4): > 10 µM
TA98+S9 (S. typhimurium TA989): Negative (Not mutagenic < 10 μM (NEGATIVE))
TA98−S9 (S. typhimurium TA989): Negative (Not mutagenic < 10 μM (NEGATIVE))
IC50 (CYP2C9): > 10 µM
Total GSH TC50 [5]: 144 µM

Cc1ccc2oc(-c3ccc(O)c(O)c3)c(O)c(=O)c2c1 [CSMC-11, 6-methyl-3,3',4'-trihydroxy flavone]
IC50 (CYP2D6): > 10 µM
% Control(Compound) (P-glycoprotein (PgP)): 80.3 % Control
MTT TC50 (H4IIE cells [1]): >300 µM
ATP TC50 (H4IIE cells [2]): 52 µM
IC50 (CYP2C19): > 10 µM
Cell Mass TC50 (H4IIE cells [3]): >300 µM
IC50 (CYP1A2): > 25 µM
MemTox TC50 (H4IIE cells [4]): >300 µM
Caspase 3 Activity (Index/Dose): dose (Caspase 3): 300
Caspase 3 Activity (Index/Dose): index (Caspase 3): 1 (0–200 = 1)
Papp A→B at 60 min (P-glycoprotein (MDR1)): 6.67 ×10⁻⁶ cm/s
efflux ratio at 60 min (P-glycoprotein (MDR1)): 0.12
Membrane Lipid Peroxidation (8-Isoprostane (8-ISO)): 0
IC50 (CYP3A4): > 10 µM
TA98+S9 (S. typhimurium TA989): Negative (Not mutagenic < 10 μM (NEGATIVE))
TA98−S9 (S. typhimurium TA989): Negative (Not mutagenic < 10 μM (NEGATIVE))
IC50 (CYP2C9): > 10 µM
Total GSH TC50 [5]: >300 µM

COc1cc(-c2ccc(O)c(O)c2)nc2ccccc12 [CSMC-12, 4-methoxy-2-(3,4-dihydroxyphenyl)quinoline]
IC50 (CYP2D6): > 10 µM
% Control(Compound) (P-glycoprotein (PgP)): 85.9 % Control
MTT TC50 (H4IIE cells [1]): 293 µM
ATP TC50 (H4IIE cells [2]): 223 µM
IC50 (CYP2C19): > 10 µM
Cell Mass TC50 (H4IIE cells [3]): 208 µM
IC50 (CYP1A2): 3.7 µM
CYP1A2 inhibition classification (CYP1A2): moderate inhibition
MemTox TC50 (H4IIE cells [4]): >300 µM
Membrane Lipid Peroxidation (8-Isoprostane (8-ISO)): 1 (1 = Modest increase with maximum values ≤ 15 pg/mL)
IC50 (CYP3A4): > 10 µM
TA98+S9 (S. typhimurium TA989): Negative (Not mutagenic < 10 μM (NEGATIVE))
TA98−S9 (S. typhimurium TA989): Negative (Not mutagenic < 10 μM (NEGATIVE))
IC50 (CYP2C9): > 10 µM
Total GSH TC50 [5]: >300 µM

COc1cc(-c2oc3cc(C)c(C)cc3c(=O)c2O)ccc1O [CSMC-15, 6,7-dimethyl-3,4'-dihydroxy-3'-methoxyflavone]
IC50 (CYP2D6): > 10 µM
% Control(Compound) (P-glycoprotein (PgP)): 70.8 % Control
MTT TC50 (H4IIE cells [1]): 74 µM
ATP TC50 (H4IIE cells [2]): 78 µM
IC50 (CYP2C19): > 10 µM
Cell Mass TC50 (H4IIE cells [3]): 79 µM
IC50 (CYP1A2): > 25 µM
MemTox TC50 (H4IIE cells [4]): >300 µM
Caspase 3 Activity (Index/Dose): dose (Caspase 3): 300
Caspase 3 Activity (Index/Dose): index (Caspase 3): 1 (0–200 = 1)
Papp A→B at 60 min (P-glycoprotein (MDR1)): 4.08 ×10⁻⁶ cm/s
efflux ratio at 60 min (P-glycoprotein (MDR1)): 0.4
Membrane Lipid Peroxidation (8-Isoprostane (8-ISO)): 0
IC50 (CYP3A4): > 10 µM
TA98+S9 (S. typhimurium TA989): Negative (Not mutagenic < 10 μM (NEGATIVE))
TA98−S9 (S. typhimurium TA989): Negative (Not mutagenic < 10 μM (NEGATIVE))
IC50 (CYP2C9): > 10 µM
Total GSH TC50 [5]: 76 µM

CCOc1cc(-c2ccc(O)c(O)c2)nc2ccccc12 [CSMC-16, 4-ethoxy-2-(3,4-dihydroxyphenyl)quinoline]
IC50 (CYP2D6): > 10 µM
% Control(Compound) (P-glycoprotein (PgP)): 81.3 % Control
MTT TC50 (H4IIE cells [1]): 170 µM
ATP TC50 (H4IIE cells [2]): 162 µM
IC50 (CYP2C19): > 10 µM
Cell Mass TC50 (H4IIE cells [3]): 215 µM
IC50 (CYP1A2): 3.99 µM
CYP1A2 inhibition classification (CYP1A2): moderate inhibition
MemTox TC50 (H4IIE cells [4]): >300 µM
Membrane Lipid Peroxidation (8-Isoprostane (8-ISO)): 0
IC50 (CYP3A4): > 10 µM
TA98+S9 (S. typhimurium TA989): Negative (Not mutagenic < 10 μM (NEGATIVE))
TA98−S9 (S. typhimurium TA989): Negative (Not mutagenic < 10 μM (NEGATIVE))
IC50 (CYP2C9): > 10 µM
Total GSH TC50 [5]: 243 µM

CC(C)Oc1cc(-c2ccc(O)c(O)c2)nc2ccccc12 [CSMC-17, 4-isopropoxy-2-(3,4-dihydroxyphenyl)quinoline]
IC50 (CYP2D6): > 10 µM
% Control(Compound) (P-glycoprotein (PgP)): 80.8 % Control
MTT TC50 (H4IIE cells [1]): 298 µM
ATP TC50 (H4IIE cells [2]): 217 µM
IC50 (CYP2C19): > 10 µM
Cell Mass TC50 (H4IIE cells [3]): 241 µM
IC50 (CYP1A2): 7.49 µM
CYP1A2 inhibition classification (CYP1A2): moderate inhibition
MemTox TC50 (H4IIE cells [4]): >300 µM
Membrane Lipid Peroxidation (8-Isoprostane (8-ISO)): 0
IC50 (CYP3A4): > 10 µM
TA98+S9 (S. typhimurium TA989): Negative (Not mutagenic < 10 μM (NEGATIVE))
TA98−S9 (S. typhimurium TA989): Negative (Not mutagenic < 10 μM (NEGATIVE))
IC50 (CYP2C9): > 10 µM
Total GSH TC50 [5]: 295 µM
